Data reported in ChEMBL document CHEMBL1124977, “Synthesis of acyclic and dehydroaspartic acid analogues of Ac-Asp-Glu-OH and their inhibition of rat brain N-acetylated alpha-linked acidic dipeptidase (NAALA dipeptidase)” (J Med Chem, 1990).
Residues, ends and D or L forms follow the SMILES beside them.

Experiments:
[1] = biological target: T1, Glutamate carboxypeptidase 2 (Rattus norvegicus, UniProt P70627); assay: Tested for Ac-Asp-[3,4-3H]-Glu-OH hydrolysis inhibitory activity against rat forebrain N-acetylated-alpha-linked acidic dipeptidase
Summary of the method: (§1)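 Ki used the same rat forebrain membrane assay (Hepes pH 7.4, NaCl, CoCl₂, radiometric ³H-Glu read-out). Substrate was 0.25, 0.5, 1.0, 2.0 and 5.0 μM. Inhibitor was tested at 0, IC50, and 2- and 4-fold above and below IC50. Lineweaver–Burk slopes were replotted against [inhibitor]. Ki equals the slope at 0 μM inhibitor divided by the replot slope. Ki was determined only when IC50 <100 μM.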

[2] = biological target: T1, Glutamate carboxypeptidase 2; assay: Concentration required for 50%inhibition of Ac-Asp-[3,4-3H]-Glu-OH hydrolysis against rat forebrain N-acetylated-alpha-linked acidic dipeptidase
Summary of the method: (§2)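 Enzyme source: "buffy coat" synaptic membranes from Sprague-Dawley rat (45–90 days) forebrain, washed in 0.1 M Hepes pH 7.4 and stored frozen. Inhibitor was tested at about 2- and 4-fold above and below the estimated IC50. Mean of three experiments ± SEM.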

[3] = biological target: T1, Glutamate carboxypeptidase 2; assay: Concentration required for 50%inhibition of Ac-Asp-[3,4-3H]-Glu-OH hydrolysis against rat forebrain N-Acetylated alpha-linked Dipeptidase (NAALA Dipeptidase); summary of the method: as §2
[4] = biological target: T1, Glutamate carboxypeptidase 2; assay: Tested for Ac-Asp-[3,4-3H]-Glu-OH hydrolysis inhibitory activity against rat forebrain N-Acetylated alpha-linked Dipeptidase (NAALA Dipeptidase); summary of the method: as §1

T1 sequence (P70627 whole entry): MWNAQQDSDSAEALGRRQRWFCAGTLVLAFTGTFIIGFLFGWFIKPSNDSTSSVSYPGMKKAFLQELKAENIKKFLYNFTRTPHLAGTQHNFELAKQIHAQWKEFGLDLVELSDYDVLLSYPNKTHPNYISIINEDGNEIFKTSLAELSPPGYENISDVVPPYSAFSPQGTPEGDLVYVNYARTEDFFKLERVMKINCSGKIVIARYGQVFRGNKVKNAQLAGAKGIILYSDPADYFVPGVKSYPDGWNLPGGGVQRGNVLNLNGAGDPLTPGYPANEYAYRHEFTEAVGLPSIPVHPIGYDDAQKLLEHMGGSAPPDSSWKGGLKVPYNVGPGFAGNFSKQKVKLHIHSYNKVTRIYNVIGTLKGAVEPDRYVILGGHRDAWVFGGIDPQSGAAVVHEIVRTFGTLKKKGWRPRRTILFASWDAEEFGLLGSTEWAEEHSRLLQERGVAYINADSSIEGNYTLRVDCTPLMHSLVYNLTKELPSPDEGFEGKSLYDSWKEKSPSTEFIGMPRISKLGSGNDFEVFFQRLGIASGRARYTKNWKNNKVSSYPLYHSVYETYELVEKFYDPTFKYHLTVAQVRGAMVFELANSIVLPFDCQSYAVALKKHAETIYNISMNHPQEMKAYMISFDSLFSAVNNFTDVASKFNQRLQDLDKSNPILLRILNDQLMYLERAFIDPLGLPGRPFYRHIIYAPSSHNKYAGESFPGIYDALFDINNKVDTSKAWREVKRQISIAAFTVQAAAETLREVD

Row | Ki [1] [µM] | IC50 [2] [µM] | IC50 [3] [µM] | Ki [4] [µM] | SMILES
1 | 0.4 | 0.8 |  |  | O=C(O)/C=C/C(=O)N[C@@H](CCC(=O)O)C(=O)O
2 | 0.9 | 2.5 |  |  | O=C(O)CCC(=O)N[C@@H](CCC(=O)O)C(=O)O
3 | 41 | 83 |  |  | O=C(O)/C=C\C(=O)N[C@@H](CCC(=O)O)C(=O)O
4 | 8.5 |  | 15 |  | CC(=O)N[C@H](CC(=O)O)C(=O)N[C@@H](CCC(=O)O)C(=O)O

Second part, the molecule before the results:

Row | SMILES | Ki [1] [µM] | IC50 [2] [µM] | IC50 [3] [µM] | Ki [4] [µM]
5 | CC(=O)N[C@@H](CCC(=O)O)C(=O)N[C@@H](CC(=O)O)C(=O)O (Ac-Glu-Asp-OH) |  | 193 |  | 
6 | CC(=O)N[C@@H](CC(=O)O)C(=O)N[C@@H](CCC(=O)O)CC(=O)O |  | 200 |  | 
7 | CC(=O)N[C@@H](CC(=O)O)CC(=O)N[C@@H](CCC(=O)O)C(=O)O | 3.2 | 8 |  | 
8 | CC(=O)N[C@@H](CC(=O)O)C(=O)N[C@@H](CC(=O)O)C(=O)O (Ac-Asp-Asp-OH) |  | 250 |  | 
9 | CC(=O)N[C@@H](CCC(=O)O)C(=O)N[C@@H](CCC(=O)O)C(=O)O (Ac-Glu-Glu-OH) |  |  | 9 | 3.5
